According to ChEMBL document CHEMBL2385076, “Discovery of 2-((1H-benzo[d]imidazol-1-yl)methyl)-4H-pyrido[1,2-a]pyrimidin-4-ones as novel PKM2 activators” (Bioorg Med Chem Lett, 2013):
Converted amounts (≈) assume the structure as drawn. The source made the active and inactive calls. The calls are words filed in the database; no cut-off is given here.

Key:
Pyruvate kinase PKM [1] = biological target: T1, Pyruvate kinase PKM (Homo sapiens, UniProt P14618); assay: Activation of human PKM2 assessed as production of ATP at 10 uM after 10 mins by lactate dehydrogenase-coupled enzyme assay
Procedure, shortened: (§1)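 Coupled to lactate dehydrogenase, NADH loss read as the drop in absorbance at 340 nm. Reaction: 2nM human PKM2 (cleaved N-term his, 1-531), 2 mM PEP, 0.35 mM NADH, 4 units/mL LDH in 50 mM Tris pH 7.5 with KCl and 5 mM MgCl2. Compound preincubated 10 minutes at 32 °C, then 0.5mM ADP starts the reaction. Duplicates; 10-point curves; asymptote max = % activation at infinite concentration.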
Target sequence in this assay (P14618 2-531 limits assumed): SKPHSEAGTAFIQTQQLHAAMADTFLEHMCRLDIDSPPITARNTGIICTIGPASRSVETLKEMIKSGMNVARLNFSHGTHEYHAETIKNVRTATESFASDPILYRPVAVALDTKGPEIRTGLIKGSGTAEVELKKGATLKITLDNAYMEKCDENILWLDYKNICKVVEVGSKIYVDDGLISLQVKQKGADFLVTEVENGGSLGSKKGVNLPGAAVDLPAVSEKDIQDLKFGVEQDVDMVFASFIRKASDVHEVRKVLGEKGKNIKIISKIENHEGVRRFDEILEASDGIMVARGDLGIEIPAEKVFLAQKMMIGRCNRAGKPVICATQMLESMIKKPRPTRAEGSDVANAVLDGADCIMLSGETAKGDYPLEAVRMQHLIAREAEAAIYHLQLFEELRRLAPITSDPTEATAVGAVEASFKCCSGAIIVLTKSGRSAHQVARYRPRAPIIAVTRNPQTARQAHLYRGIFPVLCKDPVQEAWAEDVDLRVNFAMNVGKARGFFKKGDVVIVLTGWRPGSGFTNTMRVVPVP

[2] = Kinetic solubility of the compound at pH 7.4; assay type: physicochemical; conditions: buffer, read-out: Kinetic_solubility
[3] = Passive permeability from apical to basolateral side of dog RRCK cells; assay type: ADME, cell-based, Canis lupus familiaris, MDCKII-LE; conditions: MDCK, read-out: permeability
[4] = Intrinsic clearance in human liver microsomes; assay type: ADME, Microsome; conditions: read-out: CLH
Pyruvate kinase PKM [5] = biological target: T1, Pyruvate kinase PKM; assay: Activation of human PKM2 assessed as production of ATP at infinite concentration after 10 mins by lactate dehydrogenase-coupled enzyme assay relative to FBP; procedure, shortened: as §1
Target sequence in this assay (P14618 2-531 limits assumed): as above

Pyruvate kinase PKM [6] = biological target: T1, Pyruvate kinase PKM; assay: Activation of human PKM2 assessed as production of ATP at 10 uM after 10 mins by high-throughput screening assay relative to control
Procedure, shortened: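 High-throughput screen in which PKM2 activity was read as ATP production by luminescence, reported as % activation at 10 µM.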
Target sequence in this assay (P14618 2-531 limits assumed): as above

HT-29 = assay: Antiproliferative activity against human HT-29 cells at 10 uM after 5 days; assay type: functional; conditions: HT-29, 120 h
Procedure, shortened: (§2)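 Cells plated in Optimem-GlutaMax medium and cultured overnight before exposure to 10 µM compound. Viability measured with CytoTox-Glo after 5 days of treatment.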

JHH2 = assay: Antiproliferative activity against human JHH2 cells at 10 uM after 5 days; assay type: functional, cell-based; procedure, shortened: as §2
SNU-182 = assay: Antiproliferative activity against human SNU182 cells at 10 uM after 5 days; assay type: functional, cell-based; procedure, shortened: as §2
SNU-449 = assay: Antiproliferative activity against human SNU449 cells at 10 uM after 5 days; assay type: functional, cell-based; procedure, shortened: as §2
Pyruvate kinase PKM [7] = biological target: T1, Pyruvate kinase PKM; assay: Activation of PKM2 in human Snu182 cells assessed as extracellular acidification rate at 10 uM after 18 hrs; assay type: cell-based
Procedure, shortened: (§3)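 Snu182 cells seeded at 12k/well in RPMI with 10% FBS and 2 mM glutamine, cultured overnight, then given 10 µM compound for 18 h at 37°C, 5% CO2. Medium switched to XF DMEM with 5 mM glucose plus 10 µM compound; OCR and ECAR measured on a Seahorse XF96 analyzer.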
Target sequence in this assay (P14618 2-531 limits assumed): as above

Pyruvate kinase PKM [8] = biological target: T1, Pyruvate kinase PKM; assay: Activation of PKM2 in human Snu182 cells assessed as oxygen consumption rate at 10 uM after 18 hrs; assay type: cell-based; procedure, shortened: as §3
Target sequence in this assay (P14618 2-531 limits assumed): as above

Pyruvate kinase PKM [9] = biological target: T1, Pyruvate kinase PKM; assay: Activation of PKM2 in human Huh7 cells assessed as formation of enzyme tetramers; assay type: cell-based; conditions: Huh-7
Target sequence in this assay (P14618 2-531 limits assumed): as above

Pyruvate kinase PKM [10] = biological target: T1, Pyruvate kinase PKM; assay: Activation of PKM2 in human Huh7 cells assessed as production of pyruvate and ATP by fluorescence assay; assay type: cell-based, Huh-7
Procedure, shortened: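 Huh7 hepatocellular carcinoma cells were treated with compound and lysed, and the lysate was given PEP and ADP. The pyruvate formed was oxidized by pyruvate oxidase, and the fluorescence, proportional to pyruvate, was read as cellular pyruvate kinase activity.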
Target sequence in this assay (P14618 whole entry): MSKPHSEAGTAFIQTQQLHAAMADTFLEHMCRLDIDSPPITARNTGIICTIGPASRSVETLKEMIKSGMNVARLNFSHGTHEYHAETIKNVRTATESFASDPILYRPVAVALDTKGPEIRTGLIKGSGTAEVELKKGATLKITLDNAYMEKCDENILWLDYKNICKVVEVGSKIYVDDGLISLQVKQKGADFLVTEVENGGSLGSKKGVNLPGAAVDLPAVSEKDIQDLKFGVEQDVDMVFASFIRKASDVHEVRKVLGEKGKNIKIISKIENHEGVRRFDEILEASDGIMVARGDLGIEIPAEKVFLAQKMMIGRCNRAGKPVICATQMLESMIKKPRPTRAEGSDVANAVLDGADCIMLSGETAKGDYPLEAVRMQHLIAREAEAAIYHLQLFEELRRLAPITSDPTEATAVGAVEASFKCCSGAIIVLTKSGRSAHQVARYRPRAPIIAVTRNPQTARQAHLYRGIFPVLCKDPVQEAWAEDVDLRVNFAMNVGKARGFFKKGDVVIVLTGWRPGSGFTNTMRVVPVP

HuH-1 (human) = assay: Antiproliferative activity against human HuH1 cells at 10 uM after 5 days

SMILES | solubility kinetic [2] | Papp A→B [3] | microsomal CLint [4] | max activation (Pyruvate kinase PKM [5]) | further results
Cc1ccc2nc(Cn3c(C)nc4ccccc43)cc(=O)n2c1 |  |  |  |  | max activation (Pyruvate kinase PKM [1]): 73%
Cc1cccn2c(=O)cc(Cn3cnc4ccccc43)nc12 | 529 µM (≈ 154 µg/mL) | 242 nm/s | 17.8 µL/min/mg | 172% | 
O=c1cc(Cn2cnc3ccccc32)nc2ccc(Cl)cn12 | 558 µM (≈ 173 µg/mL) | 222 nm/s | < 8 µL/min/mg | 156% | 
Cc1ccn2c(=O)cc(Cn3cnc4ccccc43)nc2c1 | 586 µM (≈ 170 µg/mL) | 213 nm/s | 13.3 µL/min/mg | 161% | 
Cc1ccc2nc(Cn3c(Cc4ccccc4)nc4ccccc43)cc(=O)n2c1 |  |  |  | 148% | Activity (Pyruvate kinase PKM [6]): 155%
Cc1cn2c(=O)cc(Cn3cnc4ccccc43)nc2s1 |  | 143 nm/s | 8 µL/min/mg | 189% | 
CCc1ccc(C)n2c(=O)cc(Cn3cnc4ccccc43)nc12 |  | 162 nm/s | 184 µL/min/mg | 135% | 
O=c1cc(Cn2cnc3ccccc32)nc2sccn12 | 569 µM (≈ 161 µg/mL) | 173 nm/s | 8 µL/min/mg | 162% | 
CCc1nn2c(=O)cc(Cn3cnc4ccccc43)nc2s1 |  | 176 nm/s | 8 µL/min/mg | 140% | 
Cc1sc2nc(Cn3cnc4ccccc43)cc(=O)n2c1C | 141 µM (≈ 43.8 µg/mL) | 229 nm/s | 12.5 µL/min/mg | 160% | 
Cc1csc2nc(Cn3cnc4ccccc43)cc(=O)n12 | 117 µM (≈ 34.7 µg/mL) | 234 nm/s | 8 µL/min/mg | 136% | 
COc1ccc2nc(Cn3cnc4ccccc43)cc(=O)n2c1 | 580 µM (≈ 178 µg/mL) | 258 nm/s | < 8 µL/min/mg | 123% | 
Cc1ccc2nc(Cn3cnc4ccccc43)cc(=O)n2c1 |  |  |  | 149% | 
O=c1cc(Cn2cnc3ccccc32)nc2ccccn12 |  |  |  | 161% | 
O=c1cc(Cn2cnc3ccccc32)nc2scc(-c3ccccc3)n12 |  | 115 nm/s | 8 µL/min/mg | 167% | 
COc1cccc(NS(=O)(=O)c2cc3c(cc2Cl)NC(=O)CO3)c1 | 8.6 µM (≈ 3.17 µg/mL) | 88 nm/s | 22.4 µL/min/mg | 108% | inhibition at 10 µM (HT-29): 26.8%; Activity (JHH2): inactive; Activity (SNU-182): inactive; Activity (SNU-449): inactive; Activity (Pyruvate kinase PKM [7]): 91.4%; Activity (Pyruvate kinase PKM [8]): 85.7%; Activity (Pyruvate kinase PKM [9]): Active; EC50 (Pyruvate kinase PKM [10]): 0.022 µM; Activity (HuH-1 (human)): inactive
